Activity calls are given as the source filed them. The calls are words filed in the database; no cut-off is given here. Square brackets hold non-standard residues; d marks the D form. Peptide text beside a SMILES is read from it. Hyp = O=C(O)[C@@H]1C[C@@H](O)CN1; Ahx = NCCCCCC(=O)O
What was measured:
MCF7 [1] = assay: Inhibition of colony formation in human MCF7 cells at 10 uM incubated for 2 weeks in presence of tamoxifen by crystal violet staining based assay; type: functional, cell-based
Method in brief: (§1)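 Cells are seeded at 1 × 10^3/well and treated with peptide (10 μM) for 2 weeks, alone or with JQ1 5 μM, iJMJD6 10 μM, ICI 2.5 μM, or tamoxifen 3 μM (tamoxifen-resistant lines). Colonies are stained with crystal violet, dissolved in 10% acetic acid, and read at 590 nm. Three biological repeats.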

[2] = Toxicity in BALB/c mouse xenografted with human MCF7 cells assessed as change in liver at 12.5 mg/kg, ip administered every 2 days in presence of 12.5 mg/kg JMJD6 inhibitor; type: organism-based; conditions: in vivo, 48 h
Method in brief: (§2)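 Female BALB/c nude mice carried MCF7 xenografts (5 × 10^6 cells sc, E2 10–2 M brushed every 2 days) and were randomized at about 50 mm3. Peptide was given at 12.5 mg/kg ip every 2 days, and iJMJD6 (DMSO/PBS 1:20) at 12.5 mg/kg ip every other day, alone or combined. Body and organ weights were recorded.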

MCF7 [3] = assay: Antitumor activity against human MCF7 cells xenografted in BALB/c nude mouse assessed as reduction in tumor weight at 12.5 mg/kg, ip administered every 2 days in presence of 50 mg/kg JQ1; type: functional, organism-based
Method in brief: (§3)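 Female BALB/c nude mice given 5 × 10^6 cells sc (MCF7 mice with E2 10^-2 M every 2 days), randomised at ~50 mm3. Peptide 12.5 mg/kg ip (saline) every 2 days, plus JQ1 50 mg/kg ip (DMSO/10% HPBCD 1:10) every 2 days or iJMJD6 12.5 mg/kg ip (DMSO/PBS 1:20). Caliper volume every 2 days; tumours weighed at the end.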

MDA-MB-231 [4] = assay: Downregulation of CCND1 gene expression in human MDA-MB-231 cells at 10 uM incubated for 6 hrs by RT-qPCR analysis; type: functional, cell-based
Method in brief: (§4)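 Cells treated with peptide (10 μM) for 6 h; c-Myc, N-myc and CCND1 mRNA measured by RT-qPCR. Three biological repeats.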

MCF7 [5] = assay: Inhibition of cell migration in human MCF7 cells at 10 uM incubated for 24 hrs in presence of 5 uM JQ1 by inverted microscopic assay; type: functional, cell-based
Method in brief: (§5)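 Cells are seeded at 5 × 10^5/well and scratched at 80–90% confluence. They are kept in serum-free medium with peptide (10 μM); partner agents are JQ1 5 μM, iJMJD6 10 μM, or ICI 2.5 μM. Wound area is imaged by inverted microscope at 0 and 12 or 24 h. Wound closure % = (A0−A1)/A0 × 100. Three biological repeats.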

BT-549 = assay: Inhibition of colony formation in human BT-549 cells at 10 uM incubated for 2 weeks by crystal violet staining based assay; type: functional, cell-based; method in brief: as §1
[6] = Downregulation of CCND1 protein expression in BALB/c mouse tumor xenografted with human MDA-MB-231 cells assessed as fold change in remaining CCND1 level at 25 mg/kg, ip administered every 2 days by immunoblotting analysis; type: functional
Method in brief: (§6)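 Tumours taken from xenograft mice dosed with peptide at 25 mg/kg ip every 2 days. […] Three repeats.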

MCF7 [7] = assay: Downregulation of […] gene expression in human MCF7 cells at 10 uM incubated for 6 hrs by RT-qPCR analysis; type: functional, cell-based; method in brief: as §4
MCF7 [8] = assay: Antiproliferative activity against human MCF7 cells at 10 uM incubated for 1 week in presence of 5 uM JQ1 by CellTiter 96 Aqueous One Solution based assay; type: functional, cell-based; conditions: time 1.0 weeks
Method in brief: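 Cells seeded at 2 × 10^3/well and treated with peptide (10 μM) alone or combined with JQ1 (5 μM), iJMJD6 (10 μM) or ICI (2.5 μM), as the line states. Viability read by MTS reagent, 1 h at 37 °C, A490. Three biological repeats.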

[9] = Downregulation of […] protein expression in human MDA-MB-231 cells assessed as fold change in […] at 10 uM incubated for 24 hrs by immunoblotting analysis (reference value: 1); type: functional
Method in brief: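 Cells treated with peptide (10 μM) for 24 h. Lysates in Tris/NaCl/EDTA/1% Triton X-100, run on 10% SDS-PAGE and immunoblotted with ECL detection. β-actin as loading control. Three repeats, quantified against untreated cells.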

MDA-MB-231 [10] = assay: Antitumor activity against human MDA-MB-231 cells xenografted in BALB/c nude mouse assessed as reduction in tumor growth at 25 mg/kg, ip administered every 2 days; type: functional, organism-based
Method in brief: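 Female BALB/c nude mice, 4–6 wk, given 5 × 10^6 cells in PBS subcutaneously; MCF7 mice also had E2 (10^-2 M) brushed on the neck every 2 days. Randomised at ~50 mm3. Peptide in 0.9% saline, 25 mg/kg ip every 2 days. Caliper volume (1/2 × L × W²) every 2 days.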

[11] = Downregulation of CCND1 protein expression in BALB/c mouse tumor xenografted with human MCF7 cells assessed as fold change in remaining CCND1 level at 25 mg/kg, ip administered every 2 days by immunoblotting analysis; type: functional; method in brief: as §6
[12] = Toxicity in BALB/c mouse xenografted with human MCF7 cells assessed as change in spleen at 12.5 mg/kg, ip administered every 2 days in presence of 12.5 mg/kg JMJD6 inhibitor; type: organism-based; conditions: in vivo, 48 h; method in brief: as §2
[13] = Toxicity in BALB/c mouse xenografted with human MDA-MB-231 cells assessed as change in kidney morphology at 12.5 mg/kg, ip administered every 2 days in presence of 50 mg/kg JQ1; type: organism-based; conditions: in vivo, 48 h
Method in brief: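 Female BALB/c nude mice (4–6 weeks) carried sc MDA-MB-231 xenografts (5 × 10^6 cells) and were randomized at about 50 mm3. Peptide (12.5 mg/kg ip in saline) and JQ1 (50 mg/kg ip, DMSO/10% HPBCD 1:10) were given every 2 days, alone or combined. Body weight was recorded, and heart, liver, spleen, lung and kidney morphology and weight were assessed.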

[14] = Downregulation of c-Myc protein expression in human MCF7 cells assessed as fold change in remaining c-Myc level at 10 uM incubated for 24 hrs by immunoblotting analysis (reference value: 1); type: functional
Method in brief: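 Cells (MCF7 or MDA-MB-231 in DMEM, 10% FBS, 37 °C, 5% CO2) are treated with peptide for 24 h. Lysates are taken in Tris/NaCl/EDTA/1% Triton buffer and run on 10% SDS-PAGE. Immunoblots are normalised to β-actin loading control; three repeats.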

T47D = assay: Inhibition of cell migration in human T47D cells at 10 uM incubated for 24 hrs in presence of JMJD6 inhibitor by inverted microscopic analysis; type: functional, cell-based; method in brief: as §5
[15] = Toxicity in BALB/c mouse xenografted with human MCF7 cells assessed as change in heart weight at 12.5 mg/kg, ip administered every 2 days in presence of 50 mg/kg JQ1; type: organism-based; conditions: in vivo, 48 h
[16] = Toxicity in BALB/c mouse xenografted with human MCF7 cells assessed as change in kidney at 12.5 mg/kg, ip administered every 2 days in presence of 12.5 mg/kg JMJD6 inhibitor; type: organism-based; conditions: in vivo, 48 h; method in brief: as §2
MDA-MB-231 [17] = assay: Antitumor activity against human MDA-MB-231 cells xenografted in BALB/c nude mouse assessed as reduction in tumor weight at 12.5 mg/kg, ip administered every 2 days in presence of 50 mg/kg JQ1; type: functional, organism-based; method in brief: as §3

| Compound | inhibition (MCF7 [1]) | Activity [2] | Activity (MCF7 [3]) | Activity (MDA-MB-231 [4]) | inhibition (MCF7 [5]) | inhibition (BT-549) | fold change (FC) [6] | Activity (MCF7 [7]) | Activity (MCF7 [8]) | fold change (FC) [9] | Activity (MDA-MB-231 [10]) | fold change (FC) [11] | Activity [12] | Activity [13] | fold change (FC) [14] | inhibition (T47D) | Activity [15] | Activity [16] | Activity (MDA-MB-231 [17]) |
| --- | --- | --- | --- | --- | --- | --- | --- | --- | --- | --- | --- | --- | --- | --- | --- | --- | --- | --- | --- |
| H-YGRKKRRQRRRRNQKFKCGE-OH | Active | Non-Toxic | Active | Active | Active | Active | 0.28 | Active | Active | 0.72 | Active | 0.11 | Non-Toxic | Non-Toxic | 0.69 | Active | Non-Toxic | Non-Toxic | Active |
| CC[C@H](C)[C@H](NC(=O)[C@H](Cc1ccc(O)cc1)NC(=O)[C@@H]1C[C@@H](O)CN1C(=O)[C@H](C)NC(=O)[C@@H](NC(=O)CCCCCNC(=O)[C@H](CCC(=O)O)NC(=O)CNC(=O)[C@H](CS)NC(=O)[C@H](CCCCN)NC(=O)[C@H](Cc1ccccc1)NC(=O)[C@H](CCCCN)NC(=O)[C@H](CCC(N)=O)NC(=O)[C@H](CC(N)=O)NC(=O)[C@H](CCCNC(=N)N)NC(=O)[C@H](CCCNC(=N)N)NC(=O)[C@H](CCCNC(=N)N)NC(=O)[C@H](CCCNC(=N)N)NC(=O)[C@H](CCC(N)=O)NC(=O)[C@H](CCCNC(=N)N)NC(=O)[C@H](CCCNC(=N)N)NC(=O)[C@H](CCCCN)NC(=O)[C@H](CCCCN)NC(=O)[C@H](CCCNC(=N)N)NC(=O)CNC(=O)[C@@H](N)Cc1ccc(O)cc1)[C@@H](C)CC)C(=O)O (H-YGRKKRRQRRRRNQKFKCGE[Ahx]IA[Hyp]YI-OH) | Active | Non-Toxic | Active | Active | Active | Active | 0.08 | Active | Active | 0.68 | Active | 0.09 | Non-Toxic | Non-Toxic | 0.72 | Active | Non-Toxic | Non-Toxic | Active |

From ChEMBL document CHEMBL5543129, “Peptide Inhibitor Targeting the Extraterminal Domain in BRD4 Potently Suppresses Breast Cancer Both In Vitro and In Vivo” (J Med Chem, 2024)
